# Measured values from ChEMBL document CHEMBL1122809, “Improved synthesis and antitumor activity of 2-bromo-2'-deoxyadenosine” (1984).
# Legend:
# L1210 [1] = assay: Antitumor activity expressed as life span was determined against inoculated L1210 leukemia cells (1*10e6) in mice by 90 mg/kg dosage of compound (qd (x 3), for days 1, 4, 7); format: functional, Mus musculus
# Method in brief: (§1)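 Female mice (~18 g, housed six per cage) received L1210 cells intraperitoneally on day 0. Drug was made fresh and injected at 0.01 mL/g; the stated dose is per injection. Controls received the same volume of 0.154 M NaCl. Survival was followed, with deaths assigned to tumour by necropsy or to drug toxicity by set criteria. Life span is given as mean ± SD.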
# L1210 [2] = assay: Antitumor activity expressed as life span was determined against inoculated L1210 leukemia cells (1*10e6) in mice by 11.3 mg/kg dosage of compound (qd (x 3), for days 1, 4, 7,10,13,16); format: functional, Mus musculus; method in brief: as §1
# L1210 [3] = assay: Antitumor activity expressed as life span was determined against inoculated L1210 leukemia cells (1*10e6) in mice by 30 mg/kg dosage of compound (qd (x 3), for days 1- 7); format: functional, Mus musculus; method in brief: as §1
# L1210 [4] = assay: Antitumor activity expressed as life span was determined against inoculated L1210 leukemia cells (1*10e5) in mice by 5.6 mg/kg dosage of compound (qd (x 3), for days 1,5,9); format: functional, Mus musculus; method in brief: as §1
# L1210 [5] = assay: Antitumor activity expressed percentage increase in life span was determined against inoculated L1210 leukemia cells (1*10e5) in mice by 45 mg/kg dosage of compound (qd (x 3), for days 1,5,9); format: functional; conditions: Mus musculus
# Method in brief: (§2)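 L1210 cells were given intraperitoneally to female mice (~18 g). Freshly prepared drug was injected at 0.01 mL/g, dose per injection, and saline-injected controls were run. The end point was duration of survival. ILS was calculated as percent increase in mean life span over controls. Mice surviving 60 days or more counted as long-term survivors, scored as 60 days.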
# L1210 [6] = assay: Antitumor activity expressed percentage increase in life span was determined against inoculated L1210 leukemia cells (1*10e6) in mice by 22.5 mg/kg dosage of compound (qd (x 3), for days 1, 4, 7,10,13,16); format: functional; conditions: Mus musculus; method in brief: as §2
# L1210 [7] = assay: Antitumor activity expressed as life span was determined against inoculated L1210 leukemia cells (1*10e5) in mice by 22.5 mg/kg dosage of compound (qd (x 3), for days 1, 4, 7,10,13,16); format: functional, Mus musculus; method in brief: as §1
# L1210 [8] = assay: Antitumor activity expressed as life span was determined against inoculated L1210 leukemia cells (1*10e6) in mice by 180 mg/kg dosage of compound (qd (x 3), for days 1, 4, 7); format: functional, Mus musculus; method in brief: as §1
# L1210 [9] = assay: Antitumor activity expressed percentage increase in life span was determined against inoculated L1210 leukemia cells (1*10e6) in mice by 50 mg/kg dosage of compound (qd (x 3), for days 1- 7); format: functional; conditions: Mus musculus
# Method in brief: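 Female mice of about 18 g (BDF1, DBA/2 or C57Bl/6 stocks used) were inoculated intraperitoneally with 1 × 10^6 L1210 cells. Freshly prepared drug was given once daily from about 24 h after inoculation at 0.01 mL/g, with the dose stated per injection. Controls received 0.154 M NaCl, and groups held 6 mice. %ILS was taken from mean survival, with mice alive at 60 days or more counted as 60 days.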
# L1210 [10] = assay: Antitumor activity expressed percentage increase in life span was determined against inoculated L1210 leukemia cells (1*10e6) in mice by 110 mg/kg dosage of compound (qd (x 3), for days 1-7); format: functional; conditions: Mus musculus; method in brief: as §2
# L1210 [11] = assay: Antitumor activity expressed percentage increase in life span was determined against inoculated L1210 leukemia cells (1*10e6) in mice by 11.3 mg/kg dosage of compound (qd (x 3), for days 1, 4, 7); format: functional; conditions: Mus musculus; method in brief: as §2
# L1210 [12] = assay: Antitumor activity expressed percentage increase in life span was determined against inoculated L1210 leukemia cells (1*10e6) in mice by 140 mg/kg dosage of compound (qd (x 3), for days 1, 4, 7); format: functional; conditions: Mus musculus; method in brief: as §2
# L1210 [13] = assay: Antitumor activity expressed as life span was determined against inoculated L1210 leukemia cells (1*10e5) in mice by 22.5 mg/kg dosage of compound (qd (x 3), for days 1,5,9); format: functional, Mus musculus; method in brief: as §1
# M5076 = assay: Antitumor activity was evaluated by measuring mean life span in tumor (M5076) inoculated mice at 5.6 mg/kg (qd3hx8),days 1-34; format: functional, Mus musculus
# Method in brief: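 Female mice of about 18 g received subcutaneous M5076 implants matching those used for serial passage. Drug was freshly prepared and injected at 0.01 mL/g every 3 h (×8) on every 3rd day from day 1 to day 34, with the dose stated per injection. Controls received 0.154 M NaCl. Groups held 18 mice (11 in one group). Mean life span was reported as mean ± SD, and tumor volume was also assessed.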
# L1210 [14] = assay: Antitumor activity expressed percentage increase in life span was determined against inoculated L1210 leukemia cells (1*10e5) in mice by 5.6 mg/kg dosage of compound (qd (x 3), for days 1, 4, 7); format: functional; conditions: Mus musculus; method in brief: as §2
# L1210 [15] = assay: Antitumor activity expressed as life span was determined against inoculated L1210 leukemia cells (1*10e6) in mice by 110 mg/kg dosage of compound (qd (x 3), for days 1, 4, 7); format: functional, Mus musculus; method in brief: as §1
# L1210 [16] = assay: Antitumor activity expressed percentage increase in life span was determined against inoculated L1210 leukemia cells (1*10e5) in mice by 11.3 mg/kg dosage of compound (qd (x 3), for days 1, 4, 7); format: functional; conditions: Mus musculus; method in brief: as §2
# L1210 [17] = assay: Antitumor activity expressed percentage increase in life span was determined against inoculated L1210 leukemia cells (1*10e5) in mice by 11.3 mg/kg dosage of compound (qd (x 3), for days 1, 4, 7,10,13,16); format: functional; conditions: Mus musculus; method in brief: as §2
# L1210 [18] = assay: Antitumor activity expressed as life span was determined against inoculated L1210 leukemia cells (1*10e6) in mice by 22.5 mg/kg dosage of compound (qd (x 3), for days 1, 4, 7,10,13,16); format: functional, Mus musculus; method in brief: as §1
# L1210 [19] = assay: Antitumor activity expressed as life span was determined against inoculated L1210 leukemia cells (1*10e6) in mice by 11.3 mg/kg dosage of compound (qd (x 3), for days 1, 4, 7); format: functional, Mus musculus; method in brief: as §1
# L1210 [20] = assay: Antitumor activity expressed as life span was determined against inoculated L1210 leukemia cells (1*10e5) in mice by 5.6 mg/kg dosage of compound (qd (x 3), for days 1, 4, 7); format: functional, Mus musculus; method in brief: as §1
# L1210 [21] = assay: Antitumor activity expressed percentage increase in life span was determined against inoculated L1210 leukemia cells (1*10e5) in mice by 5.6 mg/kg dosage of compound (qd (x 3), for days 1,5,9); format: functional; conditions: Mus musculus; method in brief: as §2
# B16 melanoma (mouse) = assay: Antitumor activity was evaluated by measuring mean life span in tumor (B16 melanoma) inoculated mice at 11.3 mg/kg (qd3hx8),days 1,4,7,10
# L1210 [22] = assay: Antitumor activity expressed as life span was determined against inoculated L1210 leukemia cells (1*10e5) in mice by 11.3 mg/kg dosage of compound (qd (x 3), for days 1, 4, 7,10,13,16); format: functional, Mus musculus; method in brief: as §1
# L1210 [23] = assay: Antitumor activity expressed as life span was determined against inoculated L1210 leukemia cells (1*10e5) in mice by 45 mg/kg dosage of compound (qd (x 3), for days 1, 4, 7); format: functional, Mus musculus; method in brief: as §1
smiles,measurement,setting,value
Nc1nc(Br)nc2c1ncn2[C@H]1C[C@H](O)[C@@H](CO)O1,Life span,L1210 [1],7 days
same,Life span,L1210 [2],13.17 days
same,Life span,L1210 [3],7.67 days
same,Life span,L1210 [4],12.36 days
same,ILS at 45 mg/kg,L1210 [5],387%
same,ILS at 22.5 mg/kg,L1210 [6],127%
same,Life span,L1210 [7],20.67 days
same,Life span,L1210 [8],5 days
same,ILS at 50 mg/kg,L1210 [9],42%
same,ILS at 110 mg/kg,L1210 [10],0%
same,ILS at 11.3 mg/kg,L1210 [11],104%
same,ILS at 140 mg/kg,L1210 [12],26%
same,Life span,L1210 [13],21.42 days
same,Life span,M5076,34.44 days
same,ILS at 5.6 mg/kg,L1210 [14],60%
same,Life span,L1210 [15],8.17 days
same,ILS at 11.3 mg/kg,L1210 [16],95%
same,ILS at 11.3 mg/kg,L1210 [17],128%
same,Life span,L1210 [18],16.08 days
same,Life span,L1210 [19],12.92 days
same,Life span,L1210 [20],11.75 days
same,ILS at 5.6 mg/kg,L1210 [21],59%
same,Life span,B16 melanoma (mouse),23.11 days
same,Life span,L1210 [22],18.67 days
same,Life span,L1210 [23],37.92 days
